Screening data (PubChem)
PAFAH2 FP inh: PAFAH2 enzyme inhibitors, primary screen, biochemical, fluorescence polarization, human | AID 492956, 2010 | 0.99% of 340,000 active | recombinant PAFAH2, FP-rhodamine activity probe | inhibition, % at 3.39 µM | Platelet-activating factor acetylhydrolase 2, cytoplasmic (Homo sapiens), Q99487;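 active means inhibition above the mean over all tested compounds plus 3 SD, cut at about 30% in these data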;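 further: inhibitors block probe labeling of enzyme so polarization drops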
PAFAH1B2 FP inh: PAFAH1B2 enzyme inhibitors, primary screen, biochemical, fluorescence polarization, human. recombinant PAFAH1B2, FP-rhodamine activity probe. 1.2% of 340,000 active. inhibition, % at 3.39 µM. Platelet-activating factor acetylhydrolase IB subunit alpha2 (Homo sapiens), P68402. AID 492953, 2010;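 active means inhibition above the mean of all tested compounds plus 3 SD, cut at about 24% in these data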
HTRA1 inh: HTRA1 serine protease inhibitors, primary screen, biochemical, fluorescence polarization, HTS; Q92743; recombinant HTRA1, FP-rhodamine activity-based probe; inhibition, % at 5.96 µM; 0.5% of 340,000 active; in the data active means inhibition above about 36%
Target sequence (Q92743 whole entry, looked up): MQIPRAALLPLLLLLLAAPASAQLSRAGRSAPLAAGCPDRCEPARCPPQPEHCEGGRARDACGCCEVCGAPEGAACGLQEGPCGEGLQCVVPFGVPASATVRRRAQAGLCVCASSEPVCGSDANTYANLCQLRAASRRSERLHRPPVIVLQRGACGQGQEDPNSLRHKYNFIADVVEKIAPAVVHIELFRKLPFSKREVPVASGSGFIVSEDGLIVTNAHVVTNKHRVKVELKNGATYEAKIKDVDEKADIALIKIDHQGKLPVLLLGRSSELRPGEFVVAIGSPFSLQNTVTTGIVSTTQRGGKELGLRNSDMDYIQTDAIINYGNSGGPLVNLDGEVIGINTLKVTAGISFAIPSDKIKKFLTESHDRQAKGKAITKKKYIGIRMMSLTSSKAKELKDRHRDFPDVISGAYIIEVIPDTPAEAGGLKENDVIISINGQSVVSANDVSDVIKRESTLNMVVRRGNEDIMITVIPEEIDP
PAFAH1B3 inh: PAFAH1B3 enzyme inhibitors, primary screen, biochemical, fluorescence polarization, human; AID 492972, 2010; Platelet-activating factor acetylhydrolase IB subunit alpha1 (Homo sapiens), Q15102; recombinant PAFAH1B3, FP-rhodamine probe; 0.28% of 340,000 active; inhibition, % at 3.39 µM;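 active means inhibition above the screen-wide average of all tested compounds plus 3 SD, cut at about 25% in these data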
mABHD4 FP: ABHD4 inhibitors, primary screen, biochemical, fluorescence polarization, mouse. inhibition, % at 8.92 µM. purified mABHD4, FP-Rh probe fluorescence polarization. (Lyso)-N-acylphosphatidylethanolamine lipase (Mus musculus), Q8VD66. AID 720543, 2013. 0.54% of 370,000 active;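 active means inhibition exceeding the mean over every tested compound plus 3 SD, cut at about 30% in these data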
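Doses – 8.92 µM, single dose · Material – wild-type mouse ABHD4 protein · Replication – single well per compound (singlicate) · Measure – percent inhibition of probe binding, normalized to plate controls · Schedule – 45 min compound pre-incubation plus 60 min probe step, 25 °C · Detection – fluorescence polarization with parallel and perpendicular emission, 525/598 nm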
pPAFAH FP inh: pPAFAH enzyme inhibitors, primary screen, biochemical, fluorescence polarization, human; Platelet-activating factor acetylhydrolase (Homo sapiens), Q13093; recombinant pPAFAH, FP-rhodamine probe fluorescence polarization; inhibition, % at 3.39 µM; 1.5% of 330,000 active; AID 463082, 2010;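 active means inhibition above the mean inhibition across the screen plus 3 SD, cut at about 25% in these data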;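 further: inhibitors block binding of the rhodamine activity-based probe so polarization drops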
pPAFAH FP conf: pPAFAH (PLA2G7) enzyme inhibitors, confirmation, biochemical, fluorescence polarization, human; shares compounds with pPAFAH FP inh; recombinant pPAFAH, FP-Rh probe fluorescence polarization; inhibition, % at 3.39 µM; 72% of 2,300 active;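 active means mean inhibition of the triplicate above the hit cutoff set for the earlier primary screen, cut at about 25% in these data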
Numbers stand for hits; . = inactive; / = no result shown; ! = not confirmed by another sample. An excerpt weighted towards active compounds, which were near 2.8% of everything screened.

SMILES	PAFAH2 FP inh	PAFAH1B2 FP inh	HTRA1 inh	PAFAH1B3 inh	mABHD4 FP	pPAFAH FP inh	pPAFAH FP conf
O=C(C1CCCN1S(=O)(=O)c1ccc(F)cc1)N1CCc2ccccc2C1 (configuration not stated)	/	/	/	/	.	/	/
Cc1ccc(Nc2cc(C)nn2-c2nc(C)cc(C)n2)cc1	.	.	.	.	.	.	/
O=C(O)c1[nH]c2ccccc2c1NS(=O)(=O)Cc1ccccc1	.	.	.	.	.	38	.
CCN(CC)c1ccc(NS(=O)(=O)c2ccc(-c3ccc(=O)[nH]n3)o2)c(C)c1	.	.	.	.	.	68	50
O=C(O)CN1C(=O)/C(=C\c2cc(Br)ccc2OCc2ccc([N+](=O)[O-])cc2)SC1=S	.	.	.	.	.	59	58
CC(=N)c1c(O)c2ccccc2oc1=O	.	.	.	.	.	63	.
COc1ccc(/C=C/C(=O)OCC(=O)c2c[nH]c3ccccc23)cc1	.	.	.	.	.	.	/
Cc1ccc(S(=O)(=O)N2CCN3CCCC3C2)cc1 (configuration not stated)	.	.	.	.	.	.	/
Oc1c(Br)cc(Br)c(/C=N/n2c(-c3ccccc3)n[nH]c2=S)c1Br	31	.	.	.	.	42	53
COc1ccc(NC(=O)c2c(F)cccc2F)cc1S(=O)(=O)Nc1ccc(Br)cc1	.	.	.	.	.	36	28
COc1ccc(S(=O)(=O)CC(=O)c2cc3cc(Br)ccc3oc2=O)cc1	.	.	.	.	.	37	33
C=CCNC(=O)CN(C(=O)c1ccncn1)c1cccc(Br)c1	/	/	/	/	.	/	/
COCCNC(=O)c1ccc2ccccc2n1	.	.	.	.	.	.	/
COc1ccccc1-c1nnc(SCC#CCOC(=O)c2ccc(F)cc2)o1	/	/	/	/	.	/	/
O=C1N/C(=N\S(=O)(=O)c2ccccc2)S/C1=C\c1cc([N+](=O)[O-])ccc1O	31	38	.	43	.	41	49
CC(C)C(C)NC(=O)COC(=O)C1CCN(S(=O)(=O)c2ccc3c(c2)OCCO3)CC1 (configuration not stated)	.	.	.	.	.	38	.
COCCCNC(=O)c1nnn2c1nc(N)c1cc(Cl)ccc12	/	/	/	/	.	/	/
Cc1ccccc1CN1CCCCC(NC(=O)c2cccc([N+](=O)[O-])c2)C1=O (configuration not stated)	/	/	/	/	.	/	/
CCCCNC(=O)C[C@H]1C[C@@]2(C(=O)OC)C(=C[C@H](C3CCCC3)O[C@@H]2C)N(CCC2=CCCCC2)C1=O	/	/	/	/	.	/	/
COC(=O)c1cc2c(c3c4cc(F)ccc4n(S(=O)(=O)c4ccccc4)c13)C(=O)N(Cc1ccc(N(C)C)cc1)C2	/	/	/	/	.	/	/
Cc1ccc(C2C(C#N)=C(N)Oc3c2sc2ccccc32)o1 (configuration not stated)	/	/	/	/	/	38	30
CC(=O)OCCNc1cc(SCc2ccco2)c2nonc2c1[N+](=O)[O-]	.	.	.	.	/	58	.
O=S(=O)(Nc1ccc(C(O)(C(F)(F)F)C(F)(F)F)cc1)c1cccs1	/	/	/	/	.	/	/
CCCCNc1nc2ccccc2[nH]1	.	.	.	.	.	.	/
COc1ccccc1-c1cccc2c3c([nH]c12)[C@@H]1C[C@H]2[C@@H](C(=O)N1CC3)[C@H](C)ON2C	/	/	/	/	.	/	/
SMILES	PAFAH2 FP inh	PAFAH1B2 FP inh	HTRA1 inh	PAFAH1B3 inh	mABHD4 FP	pPAFAH FP inh	pPAFAH FP conf
Cc1cc(C)cc(NC(=O)NCCCN2CCN(c3ccc(F)cc3)CC2)c1	/	/	/	/	.	/	/
COc1ccc(CCNC(=O)Cc2ccc(NC3=NC4CS(=O)(=O)CC4S3)cc2)c(OC)c1 (configuration not stated)	.	.	.	.	.	36	.
Cc1nn(-c2ccccc2)c(/N=C/c2ccccc2O)c1-c1ccccc1	.	.	.	.	.	35	.
Cc1cc(Br)c(S(=O)(=O)NCc2cccnc2)cc1C	.	.	.	.	.	49	.
NC(=O)Cn1c(=O)n(Cc2ccco2)c(=O)c2c3c(sc21)CCCCC3	.	.	.	.	.	36	.
Cc1nc(-c2ccc(O)c(O)c2)cs1	.	.	.	.	.	35	.
CCOC(=O)[C@]12CCCC3=C1N(CCC3)C(=O)[C@@H](CC(=O)NCc1cccc3ccccc13)C2	/	/	/	/	.	/	/
CCCC[C@H]1C2CC(OC(=O)Nc3cccc(C(F)(F)F)c3)C(C2)[C@H]2CCCCN21 (some centres not stated)	/	/	/	/	.	/	/
Cc1cnc(C(=O)Nc2ccccc2C(=O)N2CCOCC2)cn1	.	.	.	.	.	37	.
COc1ccc(NS(=O)(=O)c2cccc(C(=O)NN=Cc3ccc(OC)cc3OC)c2)cc1	.	.	.	.	.	.	/
O=C1/C(=C\c2cccc([N+](=O)[O-])c2O)SC(=S)N1Cc1ccccc1	.	.	.	.	.	35	77
O=C(c1ccccc1)c1nn(-c2ccccc2)c2nnc(Cc3ccccc3)c(=O)n12	.	.	.	.	.	41	30
Cc1cccc(N2CCN(C(=O)c3ccc(CS(=O)Cc4cccc(Cl)c4)o3)CC2)c1C (configuration not stated)	.	.	.	.	.	43	.
CCN1C(=O)/C(=C\C=C\c2ccccc2[N+](=O)[O-])SC1=S	.	.	.	.	.	/	/
CC(C)c1ccc(NC(=O)COC(=O)/C=C/c2cccc([N+](=O)[O-])c2)cc1	.	.	.	.	.	.	/
CN1CCN(Cc2cc(=O)oc3cc4c(cc23)CCC4)CC1	.	.	.	.	.	37	.
CC(C)(C)C(=O)Nc1scc(-c2ccc(-c3ccccc3)cc2)c1C(=O)O	.	.	.	.	.	43	25
CCCCCC(=O)Cc1cc(O)cc2c1C(=O)Oc1cc(O)c(C(=O)O)c(CCCCC)c1O2	/	/	/	/	/	43	59
Cc1c(NC(=S)N/N=C/c2cc([N+](=O)[O-])ccc2O)c(=O)n(-c2ccccc2)n1C	.	.	.	.	.	47	.
O=S(=O)(c1cc(O)ccc1O)c1cccc2c(S(=O)(=O)c3cc(O)ccc3O)cccc12	.	.	.	.	.	41	29
O=C(NC1CC1)c1cc(Cl)nc2ccccc12	.	.	.	.	.	/	/
COc1ccccc1CNC(=O)COC(=O)c1ccc(S(=O)(=O)N2CCCCC2)cc1	.	.	.	.	.	.	/
Cc1cccc(C)c1NC(=O)CSc1nnc(-c2ccco2)c(-c2ccco2)n1	45	.	50	.	/	58	.
COc1ccc(C(=O)NCCS(=O)(=O)NCc2ccc3c(c2)OCO3)cc1	.	.	.	.	.	39	.
